Assay results taken from ChEMBL document CHEMBL1146132, “Synthesis and activity of small molecule GPR40 agonists” (Bioorg Med Chem Lett, 2006).

Assays:
[1] = target: T1, Free fatty acid receptor 1 (Homo sapiens, UniProt O14842); assay: Agonist potency at human GPR40 expressed in CHO cells; type: functional, cell-based
How it was run: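 Ten-point dose–response in CHO cells stably expressing human GPR40. Receptor activation was read out by a Gal4/Elk1/luciferase reporter gene. Potency was taken from the curve and reported as pEC50.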

[2] = target: T1, Free fatty acid receptor 1; assay: Agonist potency at human GPR40 expressed in CHO cells relative to standard by luciferase reporter gene assay; type: functional, cell-based

T1 sequence (O14842 whole entry, the tested form may be a part): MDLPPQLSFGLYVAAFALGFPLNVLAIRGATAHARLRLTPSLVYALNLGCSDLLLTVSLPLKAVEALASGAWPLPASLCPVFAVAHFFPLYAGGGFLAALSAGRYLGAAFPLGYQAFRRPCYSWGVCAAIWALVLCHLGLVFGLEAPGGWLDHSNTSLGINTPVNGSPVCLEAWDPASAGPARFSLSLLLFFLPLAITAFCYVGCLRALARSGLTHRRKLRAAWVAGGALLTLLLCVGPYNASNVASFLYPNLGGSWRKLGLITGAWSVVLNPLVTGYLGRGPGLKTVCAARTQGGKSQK

SMILES | EC50 [1] | %max [2]
CC(C)(Oc1ccc(NCc2cccc(Oc3ccccc3)c2)cc1)C(=O)O | > 10000 nM | 14%
O=C(CCc1ccc(NCc2cccc(Oc3ccccc3)c2)cc1)N1CCCC1 | 115 nM | 46%
O=C(O)CSc1ccc(NCc2cccc(Oc3ccccc3)c2)cc1 | 324 nM | 84%
O=C(O)[C@H]1C[C@@H]1c1ccc(NCc2cccc(Oc3ccccc3)c2)cc1 (stereo in doubt; 10A) [listing 1 of 2 here] |  | 72%
O=C(O)[C@H]1C[C@@H]1c1ccc(NCc2cccc(Oc3ccccc3)c2)cc1 (stereo in doubt; 10A) [listing 2 of 2 here] | 13.5 nM | 
O=C(O)CCc1ccc(NCc2cccc(Oc3ccccc3)c2)cc1 [GW9508] | 64.6 nM | 86%
O=C(NO)[C@H]1C[C@@H]1c1ccc(NCc2cccc(Oc3ccccc3)c2)cc1 | 14.8 nM | 90%
CC(C)NC(=O)CCc1ccc(NCc2cccc(Oc3ccccc3)c2)cc1 | 39.8 nM | 66%
O=C(O)COc1ccc(NCc2cccc(Oc3ccccc3)c2)cc1 | 2040 nM | 84%
CC(Cc1ccc(NCc2cccc(Oc3ccccc3)c2)cc1)C(=O)O (configuration not stated) | 100 nM | 70%
CNC(=O)CCc1ccc(NCc2cccc(Oc3ccccc3)c2)cc1 | 49 nM | 67%
O=C(O)/C=C/c1ccc(NCc2cccc(Oc3ccccc3)c2)cc1 | 145 nM | 76%
NC(=O)CCc1ccc(NCc2cccc(Oc3ccccc3)c2)cc1 | 51.3 nM | 68%
O=C(O)[C@H]1C[C@@H]1c1ccc(NCc2cccc(Oc3ccccc3)c2)cc1 (stereo in doubt; 14A) [listing 1 of 2 here] |  | 88%
O=C(O)[C@H]1C[C@@H]1c1ccc(NCc2cccc(Oc3ccccc3)c2)cc1 (stereo in doubt; 14A) [listing 2 of 2 here] | 12.3 nM | 
O=C(O)CCCc1ccc(NCc2cccc(Oc3ccccc3)c2)cc1 | 1120 nM | 59%
CC(CC(=O)O)c1ccc(NCc2cccc(Oc3ccccc3)c2)cc1 (configuration not stated) | 126 nM | 83%
O=C(O)[C@@H]1C[C@H]1c1ccc(NCc2cccc(Oc3ccccc3)c2)cc1 | 562 nM | 64%
O=C(O)c1ccc(NCc2cccc(Oc3ccccc3)c2)cc1 | > 10000 nM | 86%
CN(C)C(=O)CCc1ccc(NCc2cccc(Oc3ccccc3)c2)cc1 | 174 nM | 50%
O=C(O)Cc1ccc(NCc2cccc(Oc3ccccc3)c2)cc1 | > 10000 nM | 36%

The remaining lines, values ahead:

EC50 [1] | %max [2] | SMILES
100 nM | 84% | Cc1nc(-c2ccc(C(F)(F)F)cc2)sc1CNc1ccc(CCC(=O)NC(C)C)cc1
2.45 nM |  | Cc1nc(-c2ccc(C(F)(F)F)cc2)sc1CNc1ccc([C@H]2C[C@@H]2C(=O)O)cc1 (stereo in doubt; 10B) [listing 1 of 2 here]
288 nM | 100% | Cc1nc(-c2ccc(C(F)(F)F)cc2)sc1CNc1ccc(OCC(=O)O)cc1
66.1 nM | 49% | Cc1nc(-c2ccc(C(F)(F)F)cc2)sc1CNc1ccc([C@H]2C[C@@H]2C(=O)N(C)C)cc1
> 10000 nM | 10% | Cc1nc(-c2ccc(C(F)(F)F)cc2)sc1CNc1ccc(C(=O)O)cc1
14.1 nM |  | Cc1nc(-c2ccc(C(F)(F)F)cc2)sc1CNc1ccc([C@H]2C[C@@H]2C(=O)NC(C)C)cc1 (stereo in doubt; 22B) [listing 1 of 2 here]
 | 69% | Cc1nc(-c2ccc(C(F)(F)F)cc2)sc1CNc1ccc([C@H]2C[C@@H]2C(=O)NC(C)C)cc1 (stereo in doubt; 22B) [listing 2 of 2 here]
> 10000 nM | 18% | Cc1nc(-c2ccc(C(F)(F)F)cc2)sc1CNc1ccc(CC(=O)O)cc1
 | 89% | Cc1nc(-c2ccc(C(F)(F)F)cc2)sc1CNc1ccc([C@H]2C[C@@H]2C(=O)O)cc1 (stereo in doubt; 14B) [listing 1 of 2 here]
355 nM | 100% | Cc1nc(-c2ccc(C(F)(F)F)cc2)sc1CNc1ccc(CC(C)C(=O)O)cc1 (configuration not stated)
> 10000 nM | 44% | Cc1nc(-c2ccc(C(F)(F)F)cc2)sc1CNc1ccc(CCCC(=O)O)cc1
36.3 nM | 95% | Cc1nc(-c2ccc(C(F)(F)F)cc2)sc1CNc1ccc(/C=C/C(=O)O)cc1
9.12 nM | 55% | Cc1nc(-c2ccc(C(F)(F)F)cc2)sc1CNc1ccc([C@H]2C[C@@H]2C(=O)NC2CCC2)cc1
 | 71% | Cc1nc(-c2ccc(C(F)(F)F)cc2)sc1CNc1ccc([C@H]2C[C@@H]2C(=O)NC(C)C)cc1 (stereo in doubt; 24B) [listing 1 of 2 here]
204 nM | 52% | Cc1nc(-c2ccc(C(F)(F)F)cc2)sc1CNc1ccc([C@H]2C[C@@H]2C(=O)NC2CCNC2)cc1 (some centres not stated)
12.9 nM | 88% | Cc1nc(-c2ccc(C(F)(F)F)cc2)sc1CNc1ccc(CCC(N)=O)cc1
67.6 nM | 108% | Cc1nc(-c2ccc(C(F)(F)F)cc2)sc1CNc1ccc(CCC(=O)O)cc1
302 nM | 68% | Cc1nc(-c2ccc(C(F)(F)F)cc2)sc1CNc1ccc([C@@H]2C[C@@H]2C(=O)O)cc1
6.92 nM | 78% | Cc1nc(-c2ccc(C(F)(F)F)cc2)sc1CNc1ccc([C@H]2C[C@@H]2C(=O)NO)cc1
53.7 nM | 42% | Cc1nc(-c2ccc(C(F)(F)F)cc2)sc1CNc1ccc([C@H]2C[C@@H]2C(=O)N[C@H](C)c2ccccc2)cc1
11 nM |  | Cc1nc(-c2ccc(C(F)(F)F)cc2)sc1CNc1ccc([C@H]2C[C@@H]2C(=O)NC(C)C)cc1 (stereo in doubt; 24B) [listing 2 of 2 here]
58.9 nM | 109% | Cc1nc(-c2ccc(C(F)(F)F)cc2)sc1CNc1ccc(C(C)CC(=O)O)cc1 (configuration not stated)
4.9 nM |  | Cc1nc(-c2ccc(C(F)(F)F)cc2)sc1CNc1ccc([C@H]2C[C@@H]2C(=O)O)cc1 (stereo in doubt; 14B) [listing 2 of 2 here]
4.47 nM | 80% | Cc1nc(-c2ccc(C(F)(F)F)cc2)sc1CNc1ccc([C@H]2C[C@@H]2C(N)=O)cc1
 | 81% | Cc1nc(-c2ccc(C(F)(F)F)cc2)sc1CNc1ccc([C@H]2C[C@@H]2C(=O)O)cc1 (stereo in doubt; 10B) [listing 2 of 2 here]
12.6 nM | 62% | CC(C)NC(=O)[C@H]1C[C@@H]1c1ccc(NCc2cccc(Oc3ccccc3)c2)cc1
